Laboratory results as given in ChEMBL document CHEMBL3576811, “Small Molecule Disruptors of the Glucokinase-Glucokinase Regulatory Protein Interaction: 5. A Novel Aryl Sulfone Series, Optimization Through Conformational Analysis” (J Med Chem, 2015).

Tests used:
Type in all cases: ADME, organism-based
[1] = Cmax in Sprague-Dawley rat at 10 mg/kg, po after 4 hrs; parameters: dose 10 mg/kg, route oral; conditions: in vivo
In short: (§1)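 Sprague-Dawley rats given one 10 mg/kg oral dose in 1% Tween 80, 2% HPMC, 97% water. Plasma drug levels followed over time, giving Cmax, time to Cmax and AUC. Free concentration derived using the fraction unbound from rapid equilibrium dialysis.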

[2] = Oral bioavailability in Sprague-Dawley rat at 10 mg/kg; conditions: in vivo
Rattus norvegicus = experiment: Free plasma concentration in Sprague-Dawley rat at 10 mg/kg, po after 4 hrs; conditions: in vivo; in short: as §1
[3] = Volume of distribution at steady state in Sprague-Dawley rat at 2 mg/kg, iv; conditions: in vivo, read-out: Vdss
In short: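 Sprague-Dawley rats dosed intravenously at 2 mg/kg in 100% DMSO. Plasma clearance, steady-state volume of distribution and terminal half-life derived from the plasma concentration-time profile.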

[4] = AUC in Sprague-Dawley rat at 10 mg/kg, po; conditions: in vivo; in short: as §1

Cmax [1]: 57.6 µM
bioavailability [2]: 82%
Cp(f) (Rattus norvegicus): 0.43 µM
Vd [3]: 0.18 L/kg
AUC [4]: 568 µM·h
Compound: C[C@](O)(CO)c1ccc(-c2ncc(S(=O)(=O)c3ccc(N)nc3)s2)c(Cl)c1
